Measurements as given in the EternaBench riboswitch data.

Tested on: MS2 coat protein
Test: apparent Kd, MS2 coat protein; higher = weaker binding; RNA-MaP array
How it was run: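 Designs measured on fewer than 10 clusters were excluded from the data. The rest were RNAs transcribed from sequenced DNA templates on an Illumina sequencing chip and incubated at room temperature, with or without input ligand, with fluorescently labeled MS2 coat protein at 1.5 nM to 3 μM for 0.8–1.5 h at the lowest to 10–20 min at the highest concentrations. Apparent Kd is the median of the per-cluster binding-curve fits.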

[1] = designed as: ON switch for theophylline, no ligand
[2] = ligand present: theophylline, designed as: ON switch for theophylline
[3] = designed as: ON switch for flavin mononucleotide, no ligand
[4] = ligand present: flavin mononucleotide, designed as: ON switch for flavin mononucleotide
[5] = designed as: OFF switch for flavin mononucleotide, no ligand
[6] = ligand present: flavin mononucleotide, designed as: OFF switch for flavin mononucleotide
[7] = designed as: ON switch for tryptophan, no ligand
[8] = ligand present: tryptophan, designed as: ON switch for tryptophan
[9] = designed as: OFF switch for tryptophan, no ligand
[10] = designed as: OFF switch for theophylline, no ligand
[11] = ligand present: theophylline, designed as: OFF switch for theophylline

GUCUCAGACCGAGAUACCAGCUGGGUUUCCCACAUGAGGAUCACCCAUGUAUUCAGAUUAAGCCCUUGGCAGCUCAUCUAGGUCC
apparent Kd [1]: 15.8 nM | apparent Kd [2]: 20.9 nM

GGUUCUUGUUGACGUUUAUACAUGAGGAUCACCCAUGUUGCGCAGGAUAUUUCACAUUGAUAGAGAAAGAAGGGCGAUGUACGU
apparent Kd [3]: 10.4 nM | apparent Kd [4]: 8.68 nM

AUAAUAGUAGGAUAUACAUGAGGAUCACCCAUGUGACCGCUCAAAGAUAGCGAUGCUCGUAGAAGGACUGUGGA
apparent Kd [5]: 21.3 nM | apparent Kd [6]: 21.8 nM

CUACGCAUAGGAUAUGCCUACUGGGACAUGAGGAUCACCCAUGUGUUAUUAUCAGCUCCGGCAGAAGGAUGGUACU
apparent Kd [5]: 29.1 nM | apparent Kd [6]: 11.8 nM

AGCGUGGAUAAAGGAUAUGUACCGGUAACUACAUGAGGAUCACCCAUGUCUUCAGGCCAAAACCGACAGAAGGUUACUUAUCGC
apparent Kd [5]: 21.7 nM | apparent Kd [6]: 20.7 nM

UCUGGUAUGACGGCCGCCACUAGAUCGUGAGAAGCCUGCAUACAUGAGGAUCACCCAUGUCUCACUAGGACCGGGUCAUUCCAAU
apparent Kd [7]: 66.1 nM | apparent Kd [8]: 22.3 nM

UAUAAACAGCCUGGUUACUCGUCGCGCUUGCGAGGACCGGUACGGCCGCCACUCGACCCAUCACAUGAGGAUCACCCAUGUCCCA
apparent Kd [9]: 31.7 nM

UUCCUCAGCAGGGUAACAUGAGGAUCACCCAUGUCGGAGAGCGAGGAUAUCUCGUGAAGCUCAUAAGAGAAGGCGCACAACUAG
apparent Kd [5]: 18.2 nM | apparent Kd [6]: 17.2 nM

GACAGACAUGAGGAUCACCCAUGUGAUACAGGCGUAGGAUAUUCGUGAGGAUACAGAAAAGAAGAAGGACGGGAAG
apparent Kd [3]: 40.3 nM | apparent Kd [4]: 38 nM

GGGCGCCGAGGAUAUCACAGGAGUAACAUGAGGAUCACCCAUGUAUCAGUGGGCGUAAUAUGAGAAGGCGGUGGUU
apparent Kd [5]: 85.5 nM | apparent Kd [6]: 43.5 nM

CGACGCUUAGGAUAUUGGUACACCUACAUGAGGAUCACCCAUGUGACUCCUUUACAAGGGCAAGAAGGAAGUUGGU
apparent Kd [5]: 110 nM | apparent Kd [6]: 221 nM

UAAAACGGAUCAGGAUAUGUGAAACUGAGUGCGUGAACACUCGCCUACAUGAGGAUCACCCAUGUACAGAAGGGAACUACUACA
apparent Kd [3]: 16.4 nM | apparent Kd [4]: 13.9 nM

GAAGUCGCCGAGAAGGGAGCGAAACUCUCUAUCACAUGAGGAUCACCCAUGUAGUUCUCGUGAGCUCAGGAUAUCGUCGAACGC
apparent Kd [5]: 14.5 nM | apparent Kd [6]: 10.5 nM

AUGUCGCAAUGGAAAAGACAUGAGGAUCACCCAUGUCAGCGUAGAAGGACCUUGUCGACUAAUGGGUAGGAUAUACGAGAAUCC
apparent Kd [3]: 6.79 nM | apparent Kd [4]: 7.2 nM

AUGUGUAUUGAAGGAUAUGAAGCCGGCAUAAAAUCAGAAGGUCAACUAAUUACACAUGAGGAUCACCCAUGUGAUGACAUGCUU
apparent Kd [5]: 17.2 nM | apparent Kd [6]: 24.8 nM

CAUGAGAGAUUGUUUUGUGACUCUAACGAUACCAGAGUAGGACUUCUCCCUUGGCAGCGUGUGACAUGAGGAUCACCCAUGUCCA
apparent Kd [10]: 10.6 nM | apparent Kd [11]: 11.7 nM

CCAUGGUUGACGGCCGCCACUCAUUAGUCUUUGAGGUUGGCACAUGAGGAUCACCCAUGUCUGCAGAGGACCGGGUCUCGCCACA
apparent Kd [7]: 44.3 nM | apparent Kd [8]: 44.2 nM

AAGUGACAUGAGGAUCACCCAUGUGAGGAUAUGGCUGAACAGAAAUAUGGGAAAAGAGCCAGAAGGCACGCCGG
apparent Kd [5]: 62.3 nM | apparent Kd [6]: 112 nM

CCCAAUUUCCGAGAUAUGGGUCCAACUAAACGAGGACCGGUACGGCCGCCACUCGACUACAAACAUGAGGAUCACCCAUGUAAAG
apparent Kd [9]: 17 nM | apparent Kd (ligand present: tryptophan, designed as: OFF switch for tryptophan): 17.4 nM

GAAAUCAGAGGAUAUCAGUCAUGUCACAUGAGGAUCACCCAUGUUUGUGUUUUGGUAGAUUGAGAAGGCUGCGACC
apparent Kd [5]: 16.6 nM | apparent Kd [6]: 9.66 nM

CUCCCACAUGAGGAUCACCCAUGUAUGAAAAUACAAGGAUAUGGCGUCCUGAUUAGCGGCCCAGAAGGUGUGCUUU
apparent Kd [3]: 114 nM | apparent Kd [4]: 70.2 nM

AAAGAACAUGAGGAUCACCCAUGUCAGGAUAUACAAAGACGUAGCAAAGCGGACUCAAGAAGAAGGGACAAGGA
apparent Kd [5]: 12.8 nM | apparent Kd [6]: 10.1 nM

CUGUUACAUGAGGAUCACCCAUGUUUUUGGUUAAGAGGAUAUGGCACAUGGUUAAACGUUCCAGAAGGCUUUGCAC
apparent Kd [3]: 11.8 nM | apparent Kd [4]: 8.94 nM

UUCAUUCGAACCAAGGAUAUGUGAUAAGUUACAUGAGGAUCACCCAUGUAUCAGUACAUCAACAGACAGAAGGUGGUGCAUAGUCA
apparent Kd [3]: 7.14 nM | apparent Kd [4]: 6.57 nM

UAGGACAUCCAGAAGGUAACCCAAUGAUAUAACACAUGAGGAUCACCCAUGUUGAAUCAGAGACUUAAGGAUAUGGUUGAUCUU
apparent Kd [3]: 23.1 nM | apparent Kd [4]: 13.5 nM

CACAGGUCAGUAGGAUAUGCUACAUGAGGAUCACCCAUGUGGUGGUAUAUGCGUCUAGGCGCAAAGCAGAAGGACUUCCAGGUG
apparent Kd [5]: 42 nM | apparent Kd [6]: 146 nM

ACUAUACAUGAGGAUCACCCAUGUGGUCACAUAUGAGGAUAUAUGCGGCUGUCCCGGUCAAUAGAAGGCAUAUUUA
apparent Kd [3]: 52 nM | apparent Kd [4]: 53.5 nM

AUGUAGUCGGUAGGAUAUACGAGUCUGAUAACAGUAGAAGGACCGAGUACGGCUCCGCAGUACAUGAGGAUCACCCAUGUGAUC
apparent Kd [3]: 533 nM | apparent Kd [4]: 286 nM

AACAUGAGGAUCACCCAUGUCACAUACAAGUGGAGUUCUAUGAGAAGGGCGAAACGAAUGAGCACGCAGGAUAUCAGCGAUAAA
apparent Kd [3]: 13.5 nM | apparent Kd [4]: 11.3 nM

AACAUGUGAGGAUAUAGUCAAAAUAGCACAAGUAACAUAAACUAGAAGGCACAUGAGGAUCACCCAUGUGAAUA
apparent Kd [5]: 7.9 nM | apparent Kd [6]: 10.6 nM

AUAAAUUUUACACGUUGCUACAUGAGGAUCACCCAUGUGUGGAGAAGGGAUCUGCCUACAAGGAAUCAGGAUAUCCAACUGUUC
apparent Kd [3]: 32.9 nM | apparent Kd [4]: 51.6 nM

GAUCAUUUAGUGAGGAUAUGUCUCCUGCAAAGUCGACAGAAGGCACAUGAGGAUCACCCAUGUUCGCUUCGGAU
apparent Kd [5]: 5 nM | apparent Kd [6]: 5.75 nM

ACCUACGUAGGAUAUACGCAUCGUGGACCGCAUGCCCGUGCACAUGAGGAUCACCCAUGUAGAAGGACGUACGC
apparent Kd [5]: 17.1 nM | apparent Kd [6]: 22.6 nM

UUAUACGCGAAAGGAUAUCUGAGAGUGGGAUCGUGGACAUGAGGAUCACCCAUGUGGAGAGAGGGAGAGAAGGUUCGGGUAUUC
apparent Kd [5]: 31.7 nM | apparent Kd [6]: 29.5 nM

CGAUGACAUGAGGAUCACCCAUGUUGCGGUAUUCAAGGAUAUCCUGAGUUUUCAAGCAUUGGAGAAGGUGAUUUCG
apparent Kd [3]: 30.1 nM | apparent Kd [4]: 26.1 nM

AUUCGAACGGUCAGGAUAUGCGGAAAGACAUCGCAGCAGAAGGGACAUGAGGAUCACCCAUGUAAAGGGCACAA
apparent Kd [5]: 36.1 nM | apparent Kd [6]: 182 nM

AACCGGCAAGGAUAUACAUGAGGAUCACCCAUGUACGACGCGCUGGCUACGUUUUUAUGUAGAAGGUGCCGACC
apparent Kd [5]: 6.19 nM | apparent Kd [6]: 6.26 nM

UACCGCUACAUAGGAUAUGGAGGAUGUAUGAAACACAUGAGGAUCACCCAUGUCAUCUGCACACGCCAGAAGGAUGGAAGAAAA
apparent Kd [3]: 13.4 nM | apparent Kd [4]: 7.13 nM

AACCAUCUCGGCGAUACCAGUGCCUACGAGUACAUGAGGAUCACCCAUGUAGGUGACCGACACCCUUGGCAGCGCGAUUGAGUCA
apparent Kd [1]: 140 nM | apparent Kd [2]: 70.6 nM

UUAGACCUGCGAGGAUAUUCCAGACUAACUGAGGAAGAAGGCGCUAGAACAUGAGGAUCACCCAUGUAACAGGGAACACUUCGU
apparent Kd [5]: 9.82 nM | apparent Kd [6]: 26.3 nM

CCAAAAUCGAAGAAGGCUAUGCGUACCAAUCUUAGAGGAUAUUCGACCUUAGCUAACAUGAGGAUCACCCAUGUGGGAAACACG
apparent Kd [5]: 28 nM | apparent Kd [6]: 19.5 nM

CUCCUCACCGUGAGGAUAUAGUAUUCCGGUUGUUACUAGAAGGCACAUGAGGAUCACCCAUGUUACGGUUCCCA
apparent Kd [5]: 13.4 nM | apparent Kd [6]: 50.6 nM

AUCGUGCCAAGAGGAUAUCACCAUUCAAUACCCACAUGAGGAUCACCCAUGUAUGCAGUGUUCCGUGAGAAGGCUUGCAUACCA
apparent Kd [3]: 113 nM | apparent Kd [4]: 19.4 nM

AGAAGACAUGAGGAUCACCCAUGUGAGGAUAUUACACUAGAAAACAGCCGCGUCUCGGUAAGAAGGCACUAUGG
apparent Kd [5]: 33.9 nM | apparent Kd [6]: 36.6 nM

GCCAUAAAAGAGAAGGGCGGCCACCUACGAACCGCAGGAUAUCUUUGCUUUCCUCGGACAUGAGGAUCACCCAUGUGGCCAAUA
apparent Kd [5]: 97.3 nM | apparent Kd [6]: 160 nM

CGUUCAGAUCAUGAUAACAUGAGGAUCACCCAUGUGGAAUAAUAGGAUAUGGAGAACAAAAUUAACCAGAAGGAUUAUAACAAA
apparent Kd [3]: 70 nM | apparent Kd [4]: 44.9 nM

AGUUUGGGCGCAGGAUAUCUUCACAUGAGGAUCACCCAUGUCCAUAAGAUAUUUAUGUCAUUUGGAGAGAAGGGCGGUUGUAAU
apparent Kd [3]: 55.1 nM | apparent Kd [4]: 36.1 nM

CUGUUCGUAGGAUAUACUGAAACACGGGACAUUCUGAUUAGACAUGAGGAUCACCCAUGUAGAAGGACGCACGU
apparent Kd [5]: 17.4 nM | apparent Kd [6]: 16.9 nM

UACCAUAGACCAGUUAGCGACACAUGAGGAUCACCCAUGUAGAGAAGGUGCUCUAUCUUAAGACGCAAGGAUAUCUGCAUUAUA
apparent Kd [5]: 20.3 nM | apparent Kd [6]: 21.9 nM

AAUGAUGCGAUCUACAGUCGAGGAUUCGAUACCAGCAACGGGCGUUGCCCUUGGCAGCGAGCUACAUGAGGAUCACCCAUGUUAC
apparent Kd [10]: 19.9 nM | apparent Kd [11]: 34.7 nM

GACCGGUAUCCAGGAUAUGCAAUUAUUUACAUGAGGAUCACCCAUGUCGCAAGAGUAGGGGUGUAGCAGAAGGGGACAACAGCA
apparent Kd [5]: 70.7 nM | apparent Kd [6]: 62.7 nM

ACAUGAGGAUCACCCAUGUUAAAAGAAGAUAGCAUAUUGGGUAGAAGGUCACAUUUCCAUUAAGUGAAGGAUAUACCAUGAUUC
apparent Kd [3]: 12.6 nM | apparent Kd [4]: 7.04 nM

UUGUAACAUGAGGAUCACCCAUGUAUGAACUAACAAGGAUAUGCGUGAGUCAGAUAAGACGCAGAAGGUGUCAGAU
apparent Kd [3]: 10.3 nM | apparent Kd [4]: 7.55 nM

AGUACGUCAGGAUAUCGCGUACGAAACAUGAGGAUCACCCAUGUGGUGCCGUGGCUCUAUCGAGAAGGGACUUGGC
apparent Kd [5]: 13.3 nM | apparent Kd [6]: 12.6 nM

UACCGACAUGAGGAUCACCCAUGUACUGCGCUUGGAGGAUAUCGGCUUGAUUUUGCGCGUCGAGAAGGCCAACCUA
apparent Kd [3]: 12.2 nM | apparent Kd [4]: 10.2 nM
